Hits are enriched below; roughly 7.6% of the tested compounds scored in any of these assays.
Jurkat tox 60K: reduces viability or proliferation of Jurkat cells. Jurkat E6.1 viability, ATP luminescence, 48 h. inhibition, % at 4 µM. 56,000 tested, 1.2% active;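 active = inhibition above the mean inhibition of all tested compounds plus 3 SD, cut at about 28% in these data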
M1 antag: M1 muscarinic receptor (rat) antagonism; AID 628; CHO-M1 cells, Fluo-4 calcium, ACh EC80 antagonist mode; hits give low values; B-score at 10 µM; P08482; 64,000 tested, 3.4% active;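 active = calcium fluorescence response, raw or row-and-column corrected B-score, differing from the plate sample mean either way at a set confidence level, mostly lower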
D1 mod: allosterically modulates the human D1 dopamine receptor; HEK293 D1, CRE-luciferase, dopamine EC30 potentiation; actives deviate in either direction; B-score at 10 µM; P21728; 58,000 tested, 5.9% active;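 active = luminescence count or its row- and column-corrected plate score outside the 99.7% band of the plate's sample wells, on either side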
Target sequence (P21728 whole entry, looked up): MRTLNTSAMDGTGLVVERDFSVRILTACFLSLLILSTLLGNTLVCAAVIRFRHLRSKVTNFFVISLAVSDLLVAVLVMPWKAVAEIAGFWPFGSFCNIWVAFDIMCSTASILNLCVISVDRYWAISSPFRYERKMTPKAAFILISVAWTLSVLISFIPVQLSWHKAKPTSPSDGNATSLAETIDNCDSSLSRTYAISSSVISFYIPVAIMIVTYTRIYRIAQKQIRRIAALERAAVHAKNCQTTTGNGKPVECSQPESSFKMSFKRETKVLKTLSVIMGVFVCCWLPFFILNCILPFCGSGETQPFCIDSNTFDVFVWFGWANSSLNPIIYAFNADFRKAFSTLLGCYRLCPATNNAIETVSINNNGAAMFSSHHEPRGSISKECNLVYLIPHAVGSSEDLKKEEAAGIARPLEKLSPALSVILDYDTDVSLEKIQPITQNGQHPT
DAT uptake mod: human DAT dopamine uptake with cocaine, either direction. Q01959. LLC-PK1 hDAT cells, [14C]-dopamine uptake with cocaine IC80; actives deviate in either direction. B-score at 10 µM. 110,000 tested, 1.3% active. AID 449768;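 active = Z score or B-score, a plate-position-corrected score, falls beyond the plate's 99.7% confidence bounds, in either direction; inactive = both scores lie inside the 99.7% bounds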;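 also: scored against the spread of the other compound wells on the same plate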
M1 ag: agonists of M1 muscarinic receptor | 64,000 tested, 3% active | CHO-M1 cells, Fluo-4 calcium fluorescence, agonist mode; hits give high values | AID 626 | B-score at 10 µM;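 active = fluorescence rise, raw or as B-score row- and column-corrected plate score, outside the 99.7% band of its plate's samples, either direction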
HEK293 NFkB inh: inhibitors of the PMA/ionomycin-induced NF-kB reporter in HEK293 cells; AID 465; HEK-293 NF-kB luciferase reporter, luminescence; 62,000 tested, 0.21% active; inhibition, % at 3 µM;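 active = inhibition above the mean of all tested compounds plus 3 SD, cut at about 40% in these data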;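 also: 0% = stimulated DMSO wells and 100% = 10 µM reference inhibitor 5653914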
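Material: HEK-293 cells with stable firefly luciferase reporter driven by four HIV NF-kB elements / Also added: PMA plus ionomycin mix as NF-kB-activating stimulus / Compound dosing: 3 µM once, 0.30% DMSO / Times: 1 h pretreatment, 16 h stimulation, 37 °C / Signal: luminescence / Evaluation: per-plate % inhibition versus controls / Benchmarks: DMSO and 10 µM reference inhibitor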
M1 agonist conf: confirmation of rat M1 muscarinic receptor agonists. shares compounds with M1 ag. CHO-M1 cells, Fluo-4 calcium fluorescence, agonist mode; actives lie on both sides. fluorescence change (max-min) at 10 µM. 1,700 tested, 19% active. AID 1488;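 active = fluorescence change differs from the solvent-only DMSO control mean at a set confidence level in both duplicate runs; inconclusive = differs from solvent-only control mean in just one of two runs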;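 also: an EC20 dose of acetylcholine follows compound addition during the same imaging run; raw fluorescence intensity difference in instrument units with no normalization to controls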
M4 agonist ctr: counter-screen for M1 agonists: activity at rat M4 receptor. shares compounds with M1 ag. 1,700 tested, 9% active. fluorescence change (max-min) at 10 µM. AID 1741. CHO M4/Gqi5 cells, Fluo-4 calcium fluorescence, agonist mode; actives lie on both sides;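 active = fluorescence change differing from the plate's solvent-only control wells at 99.7% confidence in both duplicates, whether higher or lower; inconclusive = differs from solvent controls in only one of two duplicates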
M1 antag confirm: confirmation of rat M1 muscarinic receptor antagonists; shares compounds with M1 antag; CHO-M1 cells, Fluo-4 calcium, ACh EC80 antagonism; hits give low values; calcium response (max-min fluorescence) at 10 µM; AID 677; 1,700 tested, 43% active;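 active = calcium response below the same-plate mean of wells given acetylcholine alone at its 80%-effect dose, minus 3 SD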;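 also: raw fluorescence intensity difference in arbitrary instrument units and not normalized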
mGluR4 antag: acts on human mGluR4 in M1 antagonist selectivity test; CHO-mGluR4 calcium flux, Fluo-4 fluorescence, glutamate EC80; hits give low values; AID 678; fluorescence response (max-min) at 10 µM; shares compounds with M1 antag; 1,700 tested, 0.9% active;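 active = fluorescence response below the plate's average for near-maximal glutamate wells, less 3 SD of those wells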;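 also: raw unnormalized fluorescence span taken in the window right after glutamate addition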
D1 mod confirm: D1 receptor (human) allosteric modulation, confirmed; shares compounds with D1 mod; HEK293 D1 CRE-luciferase, dopamine EC30 potentiation; hits give high values; luminescence at 10 µM; 2,200 tested, 88% active;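 active = luminescence in either of two replicates above the same-plate mean plus 3 SD of the low-dose dopamine control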
D1 ag no DA: activates D1 CRE-luciferase signal without dopamine present; shares compounds with D1 mod; HEK293 D1 CRE-luciferase, luminescence, no dopamine; hits give high values; luminescence at 10 µM; 1,900 tested, 0.8% active; in the data active = luminescence above about 3900
Isoprot counter: alters isoproterenol CRE-luciferase response in HEK293 cells; HEK293 D1 CRE-luciferase, isoproterenol EC30 counter-screen; AID 647; 2,200 tested, 63% active; shares compounds with D1 mod; calls only at 10 µM;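 active = luminescence in either replicate above plate mean of wells with a partly effective reference agonist dose plus 3 SD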;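 also: isoproterenol raises cAMP through native beta-adrenoceptor Gs so signal bypasses D1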
Starred values were filed as active, the others as inactive; i = inactive; ? = inconclusive; / = no result shown; + = active, no number.

SMILES | Jurkat tox 60K | M1 antag | D1 mod | DAT uptake mod | M1 ag | HEK293 NFkB inh | M1 agonist conf | M4 agonist ctr | D1 mod confirm | D1 ag no DA | Isoprot counter | others
CC(C)C(CO)N1CCN(Cc2ccccc2)CCC1=O (stereo not drawn) | / | / | / | 0.0343 | / | / | / | / | / | / | /
COc1ccccc1-c1noc(-c2ccccc2)n1 | 0.5 | -16.9* | -0.516 | / | -0.00436 | -28.9 | / | / | / | / | / | M1 antag confirm=506*;mGluR4 antag=263
COCCOC(=O)C1=C(C)Nc2nc(C)nn2C1c1ccc(F)cc1 (stereo not drawn) | -2.7 | -0.412 | -0.551 | -0.36 | 0.0943 | 12.2 | / | / | / | / | /
COC(=O)CSc1nc2sc3c(c2c(=O)n1C1CCCCC1)CCN(C)C3 | / | -2.68* | 14.5* | / | -2.73* | / | / | / | 21932* | 1592 | + | M1 antag confirm=486*;mGluR4 antag=261
COC(=O)c1[nH]c2cccc(Cl)c2c1NC(=O)CN(C)C1CCCCC1 | -3.4 | -1.85* | 11.1* | 0.108 | 1.21 | 3.9 | / | / | 16352* | 1684 | + | M1 antag confirm=367*;mGluR4 antag=180
Cc1ccc2cc3cc(C(=O)NCCCN4CCc5ccccc5C4)oc3nc2c1 | 3.4 | -3.45* | -1.67 | 2.22 | -0.135 | 23.8 | / | / | / | / | / | M1 antag confirm=518;mGluR4 antag=235
CCOc1ccc(N(CC(=O)N2CCN(c3ccccc3)CC2)S(=O)(=O)c2c(C)noc2C)cc1 | -3.2 | 0.176 | -0.0913 | 0.663 | -0.109 | 1.6 | / | / | / | / | /
C=C(C)CN1CCN(c2c(CCC#N)c(C)c(C#N)c3nc4ccccc4n23)CC1 | / | 0.0647 | 5.38* | -0.485 | 5.7* | / | 7.39 | 0.765 | 11364* | 1768 | +
COc1ccc(N2CCN(C(=O)C(C)(C)Oc3ccc(Cl)cc3)CC2)cc1 | 3.5 | -0.402 | 0.245 | -0.833 | 0.0785 | 3.6 | / | / | / | / | /
CCOC(=O)c1c(NC(=O)c2nn(CC)cc2Br)c(C#N)cn1-c1ccccc1 | 0.8 | -1.13 | 6.66* | 1.57 | 3.1* | 14.4 | -3.04 | -20.7 | 8888* | 816 | +
CCOC(=O)c1cn(-c2ccccc2)nc1-c1ccncc1 | 3.8 | -0.244 | 12.6* | 0.7 | 2.2* | 7.0 | ? | ? | 20136* | 1728 | +
c1ccc(-c2oc3ncnc(NCCCn4ccnc4)c3c2-c2ccccc2)cc1 | 9.3 | -3.88* | 3.75* | 2.72* | 0.0365 | 18.2 | / | / | 9476* | 1872 | + | M1 antag confirm=435;mGluR4 antag=145*
CN(C)c1ccc2c(c1)OC(N)=C(C#N)C2c1cccc(F)c1 (stereo not drawn) | 86.3* | -3.44* | 8.83* | -2.14 | 20.3* | 43.6* | 163* | 120* | 14124* | / | +
CCC(NC(C)C)C(O)c1ccc(O)c(O)c1 (stereo not drawn) | / | -14.2* | 12.7* | -0.0739 | 0.548 | / | / | / | 9904* | 3836* | + | M1 antag confirm=632;mGluR4 antag=248
CN1CCN(c2nc(-c3ccccc3)cc(C(F)(F)F)n2)CC1 | / | / | / | 0.0955 | / | / | / | / | / | / | /
Cc1ccc2c(c1)c1nc3ccccc3nc1n2CCN1CCOCC1 | -2.2 | -0.0204 | 7.7* | 1.36 | 7.15* | 5.6 | -9.02 | -21.1 | 21896* | 1556 | +
CCCCn1c(NC(C)=O)c(C#N)c2nc3ccccc3nc21 | 0.8 | 0.496 | 3.76* | -0.371 | 5.52* | 19.0 | 36.8 | -6.77 | 11192* | 1596 | i
CCCCOc1ccc(-c2nc(=S)[nH][nH]2)cc1 | / | / | / | -0.419 | / | / | / | / | / | / | /
CCn1nc(NC(=O)c2cccnc2)c2cc3ccccc3nc21 | / | -0.0959 | 6.64* | 1.36 | 5.01* | / | -29.9* | -91.6* | 7008* | 1544 | +
O=C(O)c1cc(Cl)c(Cl)cc1C(=O)N1CCOCC1 | -3.6 | / | 0.0666 | 0.0695 | / | -4.7 | / | / | / | / | /
CCS(=O)(=O)c1nc2ccccc2n1CC(=O)N1CCOCC1 | 0.4 | -2.67* | 0.221 | -0.0833 | -0.86 | 10.3 | / | / | / | / | / | M1 antag confirm=689;mGluR4 antag=213
C=CCn1c(SCC(=O)Nc2sc(C)c(C)c2C(=O)OCC)nnc1-c1sc(N)nc1C | -4.1 | 0.0289 | 2.71* | -0.146 | -1.11 | 4.6 | / | / | 10116* | 1640 | i
Cc1ccc(-c2ccc(/C=N/n3cnnc3)o2)cc1Cl | 1.0 | -0.6 | -1.61 | -0.582 | -0.161 | 9.3 | / | / | / | / | /
COc1ccccc1NC(=S)N1C2CCC1CC(NC(=O)NC13CC4CC(CC(C4)C1)C3)C2 (stereo not drawn) | / | / | / | 0.408 | / | / | / | / | / | / | /
CC(C)(C)Cc1nnc(NS(C)(=O)=O)s1 | / | / | / | -0.692 | / | / | / | / | / | / | /
SMILES | Jurkat tox 60K | M1 antag | D1 mod | DAT uptake mod | M1 ag | HEK293 NFkB inh | M1 agonist conf | M4 agonist ctr | D1 mod confirm | D1 ag no DA | Isoprot counter | others
Cn1c(=O)cc(OCCCC(=O)NCc2ccccn2)c2ccccc21 | -7.1 | 0.15 | -0.776 | 1.44 | 2.02 | 8.8 | / | / | / | / | /
CCc1ccc(N2C(=O)C3ON(c4ccccc4)C(c4ccco4)C3C2=O)cc1 (stereo not drawn) | 0.4 | 0.75 | 0.179 | 0.156 | -0.899 | 7.4 | / | / | / | / | /
COc1ccc(-c2nc(-c3ccccc3OC)no2)cc1OC | 1.3 | -1.27 | -0.0418 | 0.272 | 1.42 | 0.6 | / | / | / | / | /
O=C(O)c1cn(-c2ccccc2)nc1-c1ccncc1 | -4.4 | 0.0435 | / | 0.0787 | 0.0279 | -1.0 | / | / | / | / | /
COC(=O)c1cc(=O)n(Cc2ccco2)c(=Nc2ccc(F)c(Cl)c2)s1 | 5.1 | -0.662 | 7.38* | -0.732 | 7.07* | 19.7 | -14.6 | -38.8 | 8744* | 1432 | i
CCOc1ccc(C2N(c3ccc(F)cc3)C(=O)C3CCCN32)cc1OC (stereo not drawn) | -1.9 | -0.755 | 0.794 | -0.0768 | -1.24 | -5.3 | / | / | / | / | /
CCCCn1c(=NC(=O)c2cccnc2)c(C(=O)OCC)cc2c(=O)n3ccccc3nc21 | / | -0.361 | 6.99* | 0.704 | 8.84* | 15.7 | -33.5* | ? | 11452* | 1452 | i
N#Cc1c(-c2cccs2)cc(-c2cccnc2)nc1N | 9.5 | 0.694 | 18.3* | -0.0617 | 2.84* | 6.6 | ? | -48.6 | 16780* | 1536 | +
COc1ccc(-c2c3c(=O)n(C)c(=O)n(C)c3cn2-c2ccccc2)cc1 | 4.8 | -0.0103 | 6.46* | 0.491 | 2.23* | -5.2 | ? | -37.6 | 12728* | 1536 | i

Assay outcomes as filed in PubChem BioAssay.
